# In ChEMBL document CHEMBL1131061, “Design and synthesis of a series of potent and orally bioavailable noncovalent thrombin inhibitors that utilize nonbasic groups in the P1 position” (J Med Chem, 1998):
# Legend:
# Prothrombin = Prothrombin (Homo sapiens, UniProt P00734); experiment: Binding affinity was evaluated on serine protease thrombin.
# [1] = Oral bioavailability in rats when dosed in a suspension of 1% methocel; type: ADME, organism-based; conditions: rat, in vivo
# How it was run: (§1)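 Fasted animals (24 h without food). Oral dose by gavage as a 1% methocel suspension. Intravenous dose given by indwelling jugular vein cannula in rat and by peripheral venipuncture in dog and cynomolgus monkey, in saline or 20% PEG 200. iv/po doses in mg/kg: rat 2/10, 5/20 or 5/12; dog 2/5 or 1/5; monkey 1/5. F (%) is the mean of at least three determinations.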
# [2] = Partition coefficient (logP); type: physicochemical; conditions: octanol/water
# How it was run: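 Log P determined experimentally by standard octanol/water partitioning.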
# Rattus norvegicus [3] = species on record: Rattus norvegicus; experiment: The final concentration in plasma of rat carotid artery FeCl3 induced thrombosis model; type: ADME, organism-based
# How it was run: (§2)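 Rat carotid artery FeCl₃-induced thrombosis model. Compound in saline vehicle infused iv at 10 μg/kg/min for 120 min before the FeCl₃ insult. Plasma drug concentration measured. Saline vehicle controls run alongside.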
# Chymotrypsinogen A [4] = target: T1, Chymotrypsinogen A (Bos taurus, UniProt P00766); experiment: Binding affinity was evaluated on serine protease Chymotrypsinogen; type: single protein
# Plasminogen = Plasminogen (Homo sapiens, UniProt P00747); experiment: Binding affinity was evaluated on serine protease plasmin.
# Plasminogen, sequence (P00747 97-580 limits assumed): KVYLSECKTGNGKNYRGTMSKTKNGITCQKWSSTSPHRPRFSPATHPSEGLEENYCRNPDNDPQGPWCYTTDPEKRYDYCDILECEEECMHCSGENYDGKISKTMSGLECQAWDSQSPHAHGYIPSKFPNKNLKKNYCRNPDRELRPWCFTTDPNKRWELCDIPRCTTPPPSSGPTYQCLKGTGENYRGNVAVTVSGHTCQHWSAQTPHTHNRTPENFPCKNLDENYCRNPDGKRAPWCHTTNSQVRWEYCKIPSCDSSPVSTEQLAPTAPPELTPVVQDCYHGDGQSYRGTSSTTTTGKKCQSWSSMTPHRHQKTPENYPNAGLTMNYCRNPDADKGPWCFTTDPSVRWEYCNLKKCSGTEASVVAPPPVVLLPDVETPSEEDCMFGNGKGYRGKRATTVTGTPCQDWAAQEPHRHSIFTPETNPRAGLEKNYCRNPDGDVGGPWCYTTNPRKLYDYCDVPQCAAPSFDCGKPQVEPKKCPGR
# Plasminogen, sequence (P00747 581-810 limits assumed): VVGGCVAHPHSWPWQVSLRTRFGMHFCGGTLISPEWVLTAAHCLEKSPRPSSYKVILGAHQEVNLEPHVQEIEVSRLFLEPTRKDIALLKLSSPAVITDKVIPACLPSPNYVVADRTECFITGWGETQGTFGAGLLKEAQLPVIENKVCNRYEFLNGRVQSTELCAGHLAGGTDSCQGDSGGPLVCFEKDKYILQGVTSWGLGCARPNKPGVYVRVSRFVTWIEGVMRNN
# Plasma kallikrein = Plasma kallikrein (Homo sapiens, UniProt P03952); experiment: Binding affinity was evaluated on serine protease plasma kallikrein.; type: cell-free
# Plasma kallikrein, sequence (P03952 20-390 limits assumed): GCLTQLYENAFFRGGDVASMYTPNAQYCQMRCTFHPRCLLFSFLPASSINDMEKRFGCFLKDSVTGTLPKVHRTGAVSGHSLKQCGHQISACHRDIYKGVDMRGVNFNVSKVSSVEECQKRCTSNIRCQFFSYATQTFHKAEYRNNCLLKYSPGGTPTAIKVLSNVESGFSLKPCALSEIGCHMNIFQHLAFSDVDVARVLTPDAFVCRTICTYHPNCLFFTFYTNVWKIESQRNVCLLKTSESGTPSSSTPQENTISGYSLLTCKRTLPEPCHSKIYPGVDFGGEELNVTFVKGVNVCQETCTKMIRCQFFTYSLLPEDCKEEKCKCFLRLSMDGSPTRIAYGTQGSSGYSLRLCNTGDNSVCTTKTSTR
# Plasma kallikrein, sequence (P03952 391-638 limits assumed): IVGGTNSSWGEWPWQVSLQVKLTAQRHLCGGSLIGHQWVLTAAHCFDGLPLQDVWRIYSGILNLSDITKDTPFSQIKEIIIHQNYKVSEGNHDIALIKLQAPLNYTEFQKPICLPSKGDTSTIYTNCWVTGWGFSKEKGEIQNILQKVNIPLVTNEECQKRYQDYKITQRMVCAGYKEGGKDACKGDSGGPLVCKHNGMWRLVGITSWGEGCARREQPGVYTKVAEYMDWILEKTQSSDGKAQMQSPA
# [5] = target: Tissue-type plasminogen activator (Homo sapiens, UniProt P00750); experiment: Binding affinity was evaluated on serine protease TPA.
# Tissue-type plasminogen activator, sequence (P00750 whole entry): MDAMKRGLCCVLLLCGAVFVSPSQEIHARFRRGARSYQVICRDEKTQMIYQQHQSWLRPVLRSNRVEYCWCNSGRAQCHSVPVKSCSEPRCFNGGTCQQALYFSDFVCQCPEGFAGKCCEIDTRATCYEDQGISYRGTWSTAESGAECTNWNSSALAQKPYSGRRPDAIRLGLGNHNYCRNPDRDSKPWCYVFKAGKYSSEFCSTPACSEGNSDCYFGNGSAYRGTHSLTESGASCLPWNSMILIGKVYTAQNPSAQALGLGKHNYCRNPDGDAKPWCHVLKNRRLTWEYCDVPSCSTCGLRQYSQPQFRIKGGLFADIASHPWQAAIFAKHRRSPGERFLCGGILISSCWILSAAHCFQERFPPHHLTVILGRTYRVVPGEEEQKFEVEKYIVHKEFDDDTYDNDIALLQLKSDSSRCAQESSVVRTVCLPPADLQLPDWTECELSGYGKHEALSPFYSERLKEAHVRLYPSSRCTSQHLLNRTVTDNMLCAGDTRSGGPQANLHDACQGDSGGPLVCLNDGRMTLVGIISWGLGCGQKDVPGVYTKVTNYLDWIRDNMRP
# Serine protease 1 [6] = target: T2, Serine protease 1 (Homo sapiens, UniProt P07477); experiment: Binding affinity was evaluated on serine protease trypsin.
# T2 sequence (P07477 whole entry): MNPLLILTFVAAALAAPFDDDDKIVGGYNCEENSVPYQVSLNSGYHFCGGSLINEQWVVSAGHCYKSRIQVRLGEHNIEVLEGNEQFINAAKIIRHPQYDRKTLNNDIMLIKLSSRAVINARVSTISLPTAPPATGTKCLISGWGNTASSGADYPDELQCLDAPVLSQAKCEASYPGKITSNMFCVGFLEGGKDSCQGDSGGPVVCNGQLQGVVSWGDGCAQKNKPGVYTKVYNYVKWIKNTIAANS
# [7] = The 2(APTT) value is defined as the concentration of compound in plasma required to double the activated partial thromboplastin time in human; type: functional
# How it was run: (§3)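 2 × APTT is the inhibitor concentration in plasma required to double the activated partial thromboplastin time.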
# [8] = Oral bioavailability in rat when dosed in a suspension of 1% methocel; type: ADME, organism-based; conditions: in vivo; how it was run: as §1
# [9] = Oral bioavailability in cynomolgus monkey (dosed in a suspension of 1% methocel); type: ADME, organism-based, Macaca fascicularis; conditions: in vivo; how it was run: as §1
# Homo sapiens [10] = species on record: Homo sapiens; experiment: % Free drug present in human plasma.; type: ADME, organism-based
# [11] = Oral bioavailability in cynomolgus monkey (dose 5 mg/kg); type: ADME, organism-based, Macaca fascicularis; conditions: in vivo; how it was run: as §1
# Homo sapiens [12] = species on record: Homo sapiens; experiment: Concentration of compound in plasma required to double the activated partial thromboplastin time in human measured as 2(APTT) value; type: functional, cell-free; how it was run: as §3
# Rattus norvegicus [13] = species on record: Rattus norvegicus; experiment: Concentration of compound in plasma required to double the activated partial thromboplastin time in rat measured as 2(APTT) value; type: functional, cell-free; how it was run: as §3
# Rattus norvegicus [14] = species on record: Rattus norvegicus; experiment: (§4) % Free drug present in rat plasma.; type: functional
# [15] = The concentration in plasma; type: ADME, cell-free; how it was run: as §2
# [16] = Oral bioavailability in dog (dosed in a suspension of 1% methocel); type: ADME, organism-based, Canis lupus familiaris; conditions: in vivo; how it was run: as §1
# Rattus norvegicus [17] = species on record: Rattus norvegicus; experiment: as §4; type: ADME, organism-based
# Chymotrypsinogen A [18] = target: T1, Chymotrypsinogen A; experiment: Selectivity was evaluated as the binding affinity between thrombin versus Chymotrypsinogen
# Serine protease 1 [19] = target: T2, Serine protease 1; experiment: Selectivity was evaluated as the binding affinity between thrombin versus trypsin.
Compound,Ki (Prothrombin),logP [2],concentration (Rattus norvegicus [3]),Ki (Chymotrypsinogen A [4]),Ki (Plasminogen),Ki (Plasma kallikrein),Ki [5],Ki (Serine protease 1 [6]),bioavailability [8],Free (Homo sapiens [10]),Concentration (Homo sapiens [12]),Concentration (Rattus norvegicus [13]),other results
CCN(CC)C(=O)CN[C@@H](C(=O)N1CCC[C@H]1C(=O)NCc1ccccc1Cl)C1CCCCC1,0.02 µM,,,,,,,,,,,,
CCN(CC)C(=O)CN[C@@H](C(=O)N1CCC[C@H]1C(=O)NCc1cc(Cl)ccc1Cl)C1CCCCC1,0.00031 µM,2.67,0.245 µM,174 µM,244 µM,399 µM,29 µM,27 µM,,,,,bioavailability [1]: 10%
"CC1CNc2c(cccc2S(=O)(=O)N[C@@H](CCCNC(=N)N)C(=O)N2CCC(C)C[C@@H]2C(=O)O)C1 (single isomer, unassigned) [ARGATROBAN]",,,,,,,,,,,,,2*APTT [7]: 0.28 µM
CCNC(=O)COc1ccc(Cl)cc1CNC(=O)[C@@H]1CCCN1C(=O)[C@H](N)C1CCCCC1,,2.07,,71 µM,,,,23 µM,10%,15%,0.41 µM,0.38 µM,bioavailability [9]: 63%; bioavailability [11]: 63%; Free (Rattus norvegicus [14]): 14%; concentration [15]: 0.794 µM; bioavailability [16]: 40%
N[C@@H](C(=O)N1CCC[C@H]1C(=O)NCc1cc(Cl)ccc1Cl)C1CCCCC1,0.005 µM,2.63,0.329 µM,49 µM,691 µM,586 µM,19 µM,29 µM,23%,4%,0.95 µM,,Free (Rattus norvegicus [17]): 9%
N[C@@H](C(=O)N1CCC[C@H]1C(=O)NCc1cc(Cl)ccc1OCC(=O)NC1CC1)C1CCCCC1,,2.04,,67 µM,113 µM,79 µM,36 µM,18 µM,20%,12%,0.35 µM,0.42 µM,bioavailability [9]: 34%; bioavailability [11]: 34%; Free (Rattus norvegicus [14]): 11%
NC(=O)COc1ccc(Cl)cc1CNC(=O)[C@@H]1CCCN1C(=O)[C@H](N)C1CCCCC1,0.0005 µM,1.96,0.726 µM,131 µM,152 µM,816 µM,11 µM,9 µM,,26%,0.25 µM,0.31 µM,Free (Rattus norvegicus [17]): 7%
N[C@@H](C(=O)N1CCC[C@H]1C(=O)NCc1cc(Cl)ccc1O)C1CCCCC1,0.0025 µM,,,,,,,,,,,,
CCOC(=O)COc1ccc(Cl)cc1CNC(=O)[C@@H]1CCCN1C(=O)[C@H](N)C1CCCCC1,0.00045 µM,,,,,,,,,,,,
NC(C(=O)N1CCC[C@H]1C(=O)NCc1cc(Cl)ccc1Cl)C(c1ccccc1)c1ccccc1 (stereo partly specified),,> 3.1,,,,,,,,,,,Ki (Chymotrypsinogen A [18]): > 50 µM; Ki (Serine protease 1 [19]): 7 µM; bioavailability [16]: 45%
